Laboratory results: ChEMBL document CHEMBL1781963, “Discovery of novel hepatoselective HMG-CoA reductase inhibitors for treating hypercholesterolemia: a bench-to-bedside case study on tissue selective drug distribution” (Bioorg Med Chem Lett, 2011)

How the values were obtained:
Syrian golden hamster = test: Inhibition of cholesterol synthesis in golden syrian hamster assessed as reduction of [14C]-cholesterol level at 10 mg/kg, po followed by 2 hrs after treated with 80 uCi, ip of [14C]-sodium acetate measured after 4 hrs by liquid scintillation counting relative to control; format: functional; conditions: Mesocricetus auratus
How it was run: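 Hamsters dosed po at 10 mg/kg at t = 0 h. Intraperitoneal 14C sodium acetate at t = 2 h, blood drawn at t = 4 h for 14C cholesterol. Percent inhibition vs untreated controls, n = 8/group.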

[1] = Fraction unbound in rat plasma at 0.5 ug/ml; format: ADME, cell-free
How it was run: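 Unbound fraction in rat, dog or human plasma, measured at a drug concentration of 0.5 μg/mL.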

[2] = Fraction unbound in rat liver at 1 uM; format: ADME, tissue-based
How it was run: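 Unbound fraction in rat liver tissue, measured at 1 μM drug.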

OATP1A1 = biological target: T1, OATP1A1 (Rattus norvegicus, UniProt P46720); test: Drug uptake by rat hepatic OATP1A1 transporters expressed in CHO cells at 10 uM relative to wild type CHO cells; format: ADME, cell-based; conditions: CHO cells expressing rat OATP1A1, read-out: FC
T1 sequence (P46720 whole entry): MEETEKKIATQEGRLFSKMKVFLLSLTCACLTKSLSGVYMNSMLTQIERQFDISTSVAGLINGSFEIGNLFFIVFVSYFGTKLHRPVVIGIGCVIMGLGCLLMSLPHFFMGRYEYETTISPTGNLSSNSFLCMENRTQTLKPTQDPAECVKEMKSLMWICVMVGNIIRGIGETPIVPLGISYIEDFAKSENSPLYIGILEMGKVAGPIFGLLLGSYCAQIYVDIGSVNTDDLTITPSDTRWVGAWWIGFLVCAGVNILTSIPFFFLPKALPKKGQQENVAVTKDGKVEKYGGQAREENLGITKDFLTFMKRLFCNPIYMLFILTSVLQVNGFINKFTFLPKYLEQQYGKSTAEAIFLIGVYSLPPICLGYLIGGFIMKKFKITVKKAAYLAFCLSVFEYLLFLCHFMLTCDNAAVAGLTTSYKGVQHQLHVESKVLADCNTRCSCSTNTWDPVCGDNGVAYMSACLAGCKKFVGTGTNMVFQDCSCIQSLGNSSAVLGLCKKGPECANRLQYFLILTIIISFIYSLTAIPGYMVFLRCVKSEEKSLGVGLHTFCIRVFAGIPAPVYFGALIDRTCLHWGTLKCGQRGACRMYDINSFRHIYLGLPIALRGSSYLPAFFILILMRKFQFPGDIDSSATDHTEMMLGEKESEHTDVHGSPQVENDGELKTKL
How it was run: (§1)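 Individual hepatic OATP transporters were over-expressed in CHO or HEK293 cells: rat rOatp1a1, rOatp1a4 and rOatp1b2, and human hOATP1B1, hOATP1B3 and hOATP2B1. Substrate uptake is expressed as fold difference relative to the wild-type parental line. Rosuvastatin/pravastatin served as positive control and midazolam as negative control in each assay.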

OATP2B1 = biological target: T2, OATP2B1 (Homo sapiens, UniProt O94956); test: Drug uptake by human hepatic OATP2B1 transporter expressed in HEK293 cells at 1 uM relative to wild-type HEK293 cells; format: ADME, cell-based; conditions: HEK293 cells expressing human OATP2B1, read-out: FC; how it was run: as §1
T2 sequence (O94956 whole entry): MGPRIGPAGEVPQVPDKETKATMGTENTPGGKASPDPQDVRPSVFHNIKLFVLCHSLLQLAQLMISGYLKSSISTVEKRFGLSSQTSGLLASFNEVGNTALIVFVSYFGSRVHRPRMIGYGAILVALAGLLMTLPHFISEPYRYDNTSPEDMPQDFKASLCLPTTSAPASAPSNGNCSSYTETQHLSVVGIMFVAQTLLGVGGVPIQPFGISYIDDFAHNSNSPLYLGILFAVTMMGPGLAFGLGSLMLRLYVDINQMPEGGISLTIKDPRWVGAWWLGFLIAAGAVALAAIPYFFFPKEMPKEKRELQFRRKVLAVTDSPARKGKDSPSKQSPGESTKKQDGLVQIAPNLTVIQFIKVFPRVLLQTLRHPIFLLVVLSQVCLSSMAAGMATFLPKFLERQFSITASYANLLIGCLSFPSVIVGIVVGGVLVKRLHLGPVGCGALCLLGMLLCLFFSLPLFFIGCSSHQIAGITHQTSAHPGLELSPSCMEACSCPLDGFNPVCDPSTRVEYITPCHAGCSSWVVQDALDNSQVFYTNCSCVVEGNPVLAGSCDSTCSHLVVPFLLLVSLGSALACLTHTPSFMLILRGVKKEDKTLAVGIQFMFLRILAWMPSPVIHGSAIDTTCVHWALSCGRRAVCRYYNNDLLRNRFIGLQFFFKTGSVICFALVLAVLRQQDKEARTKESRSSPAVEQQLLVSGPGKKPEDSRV

OATP1B2 = biological target: T3, OATP1B2 (Rattus norvegicus, UniProt Q9QZX8); test: Drug uptake by rat hepatic OATP1B2 transporters expressed in CHO cells at 1 uM relative to wild type CHO cells; format: ADME, cell-based; conditions: CHO cells expressing rat OATP1B2, read-out: FC; how it was run: as §1
T3 sequence (Q9QZX8 whole entry): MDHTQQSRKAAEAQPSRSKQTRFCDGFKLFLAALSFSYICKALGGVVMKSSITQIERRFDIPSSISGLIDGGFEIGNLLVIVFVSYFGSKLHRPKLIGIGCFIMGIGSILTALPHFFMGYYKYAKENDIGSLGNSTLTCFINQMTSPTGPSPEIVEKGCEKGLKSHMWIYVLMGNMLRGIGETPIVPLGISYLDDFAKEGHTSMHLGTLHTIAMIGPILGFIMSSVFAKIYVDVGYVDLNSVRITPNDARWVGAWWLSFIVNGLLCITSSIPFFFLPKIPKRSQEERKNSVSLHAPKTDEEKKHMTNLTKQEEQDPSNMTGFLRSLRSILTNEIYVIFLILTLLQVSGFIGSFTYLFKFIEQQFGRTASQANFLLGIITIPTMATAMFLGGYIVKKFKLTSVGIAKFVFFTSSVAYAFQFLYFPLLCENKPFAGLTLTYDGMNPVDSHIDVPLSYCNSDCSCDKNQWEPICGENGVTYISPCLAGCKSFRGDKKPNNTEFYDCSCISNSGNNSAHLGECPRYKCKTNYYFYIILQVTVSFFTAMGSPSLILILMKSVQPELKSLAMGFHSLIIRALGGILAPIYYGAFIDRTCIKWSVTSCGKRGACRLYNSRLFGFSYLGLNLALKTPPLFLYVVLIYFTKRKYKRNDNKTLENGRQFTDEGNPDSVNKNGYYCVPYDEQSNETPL

| SMILES | inhibition in vivo at 10 mg/kg (Syrian golden hamster) | fraction unbound at 0.5 ug/ml [1] | fraction unbound at 1 µM [2] | uptake ratio at 10 µM (OATP1A1) | uptake ratio at 1 µM (OATP2B1) | uptake ratio at 1 µM (OATP1B2) |
| --- | --- | --- | --- | --- | --- | --- |
| CC(C)c1nc(N(C)S(C)(=O)=O)nc(-c2ccc(F)cc2)c1/C=C/[C@@H](O)C[C@@H](O)CC(=O)O [ROSUVASTATIN] | -76% | 0.06 | 0.17 | 5.3 | 5.5 | – |
| Cc1ncc2n1-c1ccc(Cl)cc1C(c1ccccc1F)=NC2 [MIDAZOLAM] | – | – | – | 1.7 | 0.8 | 1.1 |
| Cc1ccc(CNC(=O)c2nn(-c3ccc(F)cc3)c(CC[C@@H](O)C[C@@H](O)CC(=O)O)c2C(C)C)cc1 | -74% | 0.016 | 0.052 | 4.2 | 2.1 | 2.9 |
| CC[C@H](C)C(=O)O[C@H]1C[C@H](O)C=C2C=C[C@H](C)[C@H](CC[C@@H](O)C[C@@H](O)CC(=O)O)[C@H]21 [PRAVASTATIN] | – | – | – | 3.9 | – | 3.6 |
| O=C([O-])C[C@H](O)C[C@H](O)CCn1c(-c2ccc(F)cc2)nc(C(=O)NCc2cccc(F)c2)c1C1CC1.[Na+] | -68% | 0.15 | 0.23 | 4.4 | 7.1 | 1.8 |
